Data: ChEMBL document CHEMBL1138362, “Dihydro-alkylthio-benzyl-oxopyrimidines as inhibitors of reverse transcriptase: synthesis and rationalization of the biological data on both wild-type enzyme and relevant clinical mutants” (J Med Chem, 2007)

Experiments:
[1] = molecular target: Human immunodeficiency virus type 1 reverse transcriptase (Human immunodeficiency virus 1) (UniProt Q72547); experiment: Antiviral activity against wild type HIV1 reverse transcriptase
[2] = system: Human immunodeficiency virus 1 [K103N]; experiment: Antiviral activity against HIV1 reverse transcriptase K103N mutant
[3] = system: Human immunodeficiency virus type 1 reverse transcriptase (Human immunodeficiency virus 1), Q72547 [Y181I]; experiment: Antiviral activity against HIV1 reverse transcriptase Y181I mutant
[4] = system: Human immunodeficiency virus 1; experiment: Antiviral activity against wild type HIV1 NL4-3 in MT4 cells after 5 days by MTT method; format: functional, organism-based; conditions: Human immunodeficiency virus 1, NL4-3, MT4, 120 h
In short: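 MT-4 lymphoid cells, infected with HIV-1 or mock-infected (for cytotoxicity), held with a range of drug concentrations; viable cells scored at day 5 post-infection by tetrazolium (MTT) colorimetry.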

[5] = system: Human immunodeficiency virus 1; experiment: Antiviral activity against HIV1 with reverse transcriptase K103N mutation in MT4 cells after 5 days by MTT method; format: functional, organism-based; conditions: Human immunodeficiency virus 1, MT4, 120 h
In short: (§1)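 MT-4 cells from the NIH AIDS Reagent Program were infected with mutant HIV-1 (K103N or Y188L, from the MRC Centralised Facility) in the presence of graded drug concentrations. Mock-infected cells were used for cytotoxicity. Viable cells were counted by MTT colorimetry at day 5 post-infection.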

[6] = system: Human immunodeficiency virus 1; experiment: Antiviral activity against HIV1 with reverse transcriptase Y181C mutation in MT4 cells after 5 days by MTT method; format: functional, organism-based; conditions: Human immunodeficiency virus 1, MT4, 120 h
[7] = system: Human immunodeficiency virus 1; experiment: Antiviral activity against HIV1 with reverse transcriptase Y188L mutation in MT4 cells after 5 days by MTT method; format: functional, organism-based; conditions: Human immunodeficiency virus 1, MT4, 120 h; in short: as §1

Row | SMILES | ID50 [1] [µM] | ID50 [2] [µM] | ID50 [3] [µM] | EC50 [4] [µM] | EC50 [5] [µM] | EC50 [6] [µM] | EC50 [7] [µM]
1 | CCC(c1nc(SCc2ccc(OC)cc2)[nH]c(=O)c1C)c1c(F)cccc1F (centres undefined) | 0.047 | > 20 | > 20 | 0.0019 | 6.13 | 5.02 | 1.46
2 | Cc1c(C(C)c2c(F)cccc2F)nc(SCc2ccc([N+](=O)[O-])cc2)[nH]c1=O (centres undefined) | 0.03 | 0.6 | > 20 | 0.0033 | 0.66 | 0.44 | 0.22
3 | CCc1c(Cc2c(Cl)cccc2Cl)nc(SC/C=C/c2ccc(OC)cc2)[nH]c1=O | 0.056 | > 20 | > 20 | 0.0015 | > 0.19 | > 0.19 | > 0.19
4 | Cc1c(Cc2ccc(C#N)cc2)nc(SCc2ccc(C#N)cc2)[nH]c1=O | > 20 | > 20 | > 20 | > 67.2 | > 67.2 | > 67.2 | > 67.2
5 | COc1ccc(CCCSc2nc(C(C)c3c(Cl)cccc3Cl)c(C)c(=O)[nH]2)cc1 (centres undefined) | 9.76 | > 20 | > 20 | 0.0002 | 0.82 | 0.24 | 0.28
6 | COc1ccc(/C=C/CSc2nc(Cc3c(Cl)cccc3Cl)c(C)c(=O)[nH]2)cc1 | 0.007 | 9 | > 20 | 0.015 | > 0.96 | > 0.96 | > 0.96
7 | CCc1c(Cc2c(F)cccc2F)nc(SCc2ccc([N+](=O)[O-])cc2)[nH]c1=O | 0.07 | > 20 | > 20 | 0.074 | 10.6 | 2.13 | > 60
8 | COc1ccc(C#CCSc2nc(C(C)c3c(Cl)cccc3Cl)c(C)c(=O)[nH]2)cc1 (centres undefined) | 0.005 | > 20 | > 20 | 0.5 | > 54.5 | 33.5 | 24.8
9 | Cc1c(C(C)c2c(Cl)cccc2Cl)nc(SC/C=C/c2ccc([N+](=O)[O-])cc2)[nH]c1=O (centres undefined) | 0.102 | > 20 | > 20 | 0.48 | > 41 | > 41 | > 41
10 | COc1ccc(/C=C/Sc2nc(C(C)c3c(Cl)cccc3Cl)c(C)c(=O)[nH]2)cc1 (centres undefined) | 0.02 | > 20 | > 20 | 16.2 | > 55.9 | > 55.9 | > 55.9
11 | Cc1c(C(C)c2c(Cl)cccc2Cl)nc(SCc2ccc(C#N)cc2)[nH]c1=O (centres undefined) | 0.02 | > 20 | > 20 | 0.16 | 11.6 | – | –
12 | COc1ccc(COCCSc2nc(C(C)c3c(F)cccc3F)c(C)c(=O)[nH]2)cc1 (centres undefined) | 0.0082 | 9.94 | > 20 | 0.0011 | 0.92 | 0.65 | 0.32
13 | COc1ccc(C#CCSc2nc(Cc3c(Cl)cccc3Cl)c(C)c(=O)[nH]2)cc1 | 0.01 | > 20 | > 20 | 2.47 | > 56.2 | – | > 56.2
14 | COc1ccc(COCCSc2nc(Cc3c(Cl)cccc3Cl)c(C)c(=O)[nH]2)cc1 | 0.063 | 56 | > 20 | 0.021 | 3.44 | 3.01 | 1.72
15 | Cc1c(C(C)c2c(F)cccc2F)nc(SC/C=C/c2ccc([N+](=O)[O-])cc2)[nH]c1=O (centres undefined) | 0.283 | > 20 | > 20 | 0.14 | > 11.3 | > 11.3 | > 11.3
16 | CCc1c(Cc2c(Cl)cccc2Cl)nc(SC/C=C/c2ccc(C#N)cc2)[nH]c1=O | 0.188 | > 20 | > 20 | 1.73 | > 54.8 | – | > 54.8
17 | CCc1c(Cc2c(Cl)cccc2Cl)nc(SCc2ccc([N+](=O)[O-])cc2)[nH]c1=O | 0.075 | > 20 | > 20 | 0.0666 | > 55.6 | 1.58 | > 55.6
18 | COc1ccc(/C=C/CSc2nc(C(C)c3c(F)cccc3F)c(C)c(=O)[nH]2)cc1 (centres undefined) | 0.292 | 3.7 | > 20 | 0.0002 | 0.26 | 0.13 | 0.07
19 | CCc1c(C(C)c2c(F)cccc2F)nc(SC/C=C/c2ccc(C#N)cc2)[nH]c1=O (centres undefined) | 0.048 | > 20 | > 20 | 0.59 | > 27.2 | > 27.2 | > 27.2

Row | SMILES | ID50 [1] [µM] | ID50 [2] [µM] | ID50 [3] [µM] | EC50 [4] [µM] | EC50 [5] [µM] | EC50 [6] [µM] | EC50 [7] [µM]
20 | CCc1c(C(C)c2c(F)cccc2F)nc(SC/C=C/c2ccc(OC)cc2)[nH]c1=O (centres undefined) | 0.016 | 0.4 | > 20 | 0.0002 | 1.02 | 0.7 | 0.63
21 | CCc1c(Cc2c(F)cccc2F)nc(SCCc2ccc(OC)cc2)[nH]c1=O | 0.022 | > 20 | > 20 | 0.0002 | 1.92 | 2.78 | > 60.1
22 | Cc1c(Cc2c(F)cccc2F)nc(SCC(=O)c2ccc([N+](=O)[O-])cc2)[nH]c1=O | 0.95 | > 20 | > 20 | 0.37 | > 58 | 4.18 | > 58
23 | CCc1c(Cc2c(Cl)cccc2Cl)nc(SC/C=C/c2ccc([N+](=O)[O-])cc2)[nH]c1=O | 2.5 | > 20 | > 20 | 0.61 | > 32.1 | 4.2 | > 32.1
24 | Cc1c(Cc2c(Cl)cccc2Cl)nc(SC/C=C/c2ccc(N(C)C)cc2)[nH]c1=O | 0.778 | > 20 | > 20 | > 54.4 | > 54.4 | > 54.4 | > 54.4
25 | COc1ccc(CSc2nc(C(C)c3c(Cl)cccc3Cl)c(C)c(=O)[nH]2)cc1 (centres undefined) | 0.77 | > 20 | > 20 | 0.0011 | 6.72 | 1.73 | –
26 | Cc1c(Cc2c(F)cccc2F)nc(SCC#Cc2ccc([N+](=O)[O-])cc2)[nH]c1=O | 0.416 | > 20 | > 20 | 40.1 | > 58.6 | > 58.6 | > 58.6
27 | CCc1c(Cc2c(Cl)cccc2Cl)nc(SCCc2ccc(OC)cc2)[nH]c1=O | 0.07 | > 20 | > 20 | 0.0013 | 6.81 | 3.85 | > 11.1
28 | COc1ccc(/C=C/Sc2nc(Cc3c(Cl)cccc3Cl)c(C)c(=O)[nH]2)cc1 | 1.98 | > 20 | > 20 | > 57.7 | > 57.7 | > 57.7 | > 57.7
29 | CCc1c(C(C)c2c(F)cccc2F)nc(SCCOCc2ccc(OC)cc2)[nH]c1=O (centres undefined) | 0.741 | > 20 | 0.27 | 3.89 | > 54.4 | > 54.4 | > 54.4
30 | Cc1c(C(C)c2c(F)cccc2F)nc(SC/C=C/c2ccc(C#N)cc2)[nH]c1=O (centres undefined) | 0.161 | > 20 | > 20 | 0.14 | > 59.1 | > 59.1 | > 59.1
31 | COc1ccc(CCSc2nc(Cc3c(F)cccc3F)c(C)c(=O)[nH]2)cc1 | 0.029 | 3.5 | > 20 | 0.0049 | 4.13 | 6.34 | 8.53
32 | CCCCc1ccc(CSc2nc(Cc3ccc(C#N)cc3)c(C)c(=O)[nH]2)cc1 | > 20 | > 20 | > 20 | 4.57 | > 79.9 | > 79.9 | > 79.9
33 | Cc1c(Cc2c(Cl)cccc2Cl)nc(SC/C=C/c2ccc([N+](=O)[O-])cc2)[nH]c1=O | 3.81 | > 20 | > 20 | > 10.8 | > 10.8 | > 10.8 | > 10.8
34 | Cc1c(Cc2c(F)cccc2F)nc(SCC(=O)c2ccc(Cl)cc2)[nH]c1=O | 7.5 | > 20 | > 20 | 3.76 | > 59.5 | 3.69 | > 59.5
35 | Cc1c(Cc2ccc(C#N)cc2)nc(SCC(=O)c2ccccc2)[nH]c1=O | > 20 | > 20 | > 20 | > 67.2 | > 67.2 | > 67.2 | > 67.2
36 | Cc1c(C(C)c2c(Cl)cccc2Cl)nc(SCc2ccc([N+](=O)[O-])cc2)[nH]c1=O (centres undefined) | 0.408 | > 20 | > 20 | 0.019 | 6.22 | 7.15 | 9.95
37 | COc1ccc(CCSc2nc(C(C)c3c(Cl)cccc3Cl)c(C)c(=O)[nH]2)cc1 (centres undefined) | 0.593 | > 20 | > 20 | 0.0002 | 6.57 | 3.76 | 8.17
